Bioassay records from PubChem.
Sampled rows, rich in hits. Any-hit rate of the full collection: about 2.3%.
OXTR agonist: human OXTR agonists, primary screen, fluorescence, CHO-OTR cells, Fluo-8 calcium; Oxytocin receptor (Homo sapiens), P30559; Fluo-8 calcium fluorescence; normalized: DMSO 0%, oxytocin 100%; activation, % at 3 µM; hit rate 0.32% among 320,000;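 active means activation above the mean of all tested compounds plus 3 SD, cutoff set per screening run, cut at about 20% in these data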;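 further: peak over basal fluorescence ratio from a 100 s FLIPR kinetic read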
V1R ag counter: agonists of human V1a receptor, primary screen, counter-screen for OXTR agonist project, fluorescence, CHO-V1R cells; Fluo-8 calcium fluorescence, agonist mode; 0% DMSO, 100% 3 nM vasopressin; activation, % at 3 µM; hit rate 0.25% among 320,000;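 active means activation above the mean activation of all tested compounds plus 3 SD, per screening run, cut at about 20% in these data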;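 further: signal is peak over basal fluorescence ratio across a 100 second FLIPR read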
Target sequence (P37288 whole entry, looked up): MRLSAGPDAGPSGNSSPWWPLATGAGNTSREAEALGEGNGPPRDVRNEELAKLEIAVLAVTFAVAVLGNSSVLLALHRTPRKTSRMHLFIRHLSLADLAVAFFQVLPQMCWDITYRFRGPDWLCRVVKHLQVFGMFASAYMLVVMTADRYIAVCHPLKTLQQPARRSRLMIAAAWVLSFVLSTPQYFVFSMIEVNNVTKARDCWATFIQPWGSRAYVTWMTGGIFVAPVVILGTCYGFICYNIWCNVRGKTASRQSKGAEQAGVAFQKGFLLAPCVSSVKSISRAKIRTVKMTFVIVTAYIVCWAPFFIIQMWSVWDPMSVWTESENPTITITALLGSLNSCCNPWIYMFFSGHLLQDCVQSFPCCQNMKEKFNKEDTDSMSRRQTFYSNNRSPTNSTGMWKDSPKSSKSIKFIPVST
TAAR1 ag: human TAAR1 agonists, primary screen, Fluo-8 calcium fluorescence, CHO RD-HGA16 cells; Trace amine-associated receptor 1 (Homo sapiens), Q96RJ0; activation, % at 3 µM; vehicle wells 0%, saturating PEA agonist 100%; AID 624467, 2012; hit rate 0.99% among 360,000;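 active means activation above the mean activation of all test compounds in the run plus 3 SD, cut at about 38% in these data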
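Repeats: no replicates (n 1) | Material: CHO-derived RD-HGA16 cells with stable Gα16 and human TAAR1 | Technique: Kinetic Fluo-8 calcium fluorescence | Schedule: 17-24 h seeding, 75 min 37 °C dye, 30 min RT | Evaluation: % activation from peak over basal fluorescence ratio, DMSO-to-PEA scaled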
OXTR potentiate: human OXTR potentiators, primary screen, fluorescence, CHO-OTR cells, Fluo-8 calcium; AID 2445, 2010; Oxytocin receptor (Homo sapiens), P30559; hit rate 0.061% among 320,000; activation, % at 3 µM; Fluo-8 calcium fluorescence, potentiator mode; 0% = oxytocin EC15, 100% = EC100;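 active means activation above that plate's cutoff, the mean activation of tested compounds plus 3 SD, cut at about 6.6% in these data, passing the limit was not always enough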;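 further: 100% uses oxytocin at 75 nM as the full agonist control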
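System: human OTR in CHO cells; Also added: sub-maximal oxytocin, roughly EC15; Timing: compound 6 min at room temperature before oxytocin, 100 s read; Technique: Fluo-8 intracellular calcium fluorescence, ex 470-495, em 515-575 nm; Controls: oxytocin EC15 low and EC100 high; Replication: singlicate.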
TAAR1 antag: human TAAR1 antagonists, primary screen, Fluo-8 calcium fluorescence, CHO RD-HGA16 cells. hit rate 1.5% among 360,000. Trace amine-associated receptor 1 (Homo sapiens), Q96RJ0. antagonist. inhibition, % at 3 µM. AID 624466, 2012;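 active means inhibition above a per-plate cutoff, the mean inhibition of test compounds on that plate plus 3 SD, cut at about 49% in these data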;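 further: 0% = DMSO plus EC80 beta-PEA response and 100% = DMSO alone without agonist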
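Material: RD-HGA16 CHO cells with stable hTAAR1 and Gα16; Dosing: single nominal final test compound concentration of 3 µM; Schedule: seeding 17-24 h prior, 75-min 37 °C, 30-min RT dye loading; Detection: kinetic Fluo-8 calcium fluorescence measurement; Measure: % inhibition from peak post-agonist over basal fluorescence ratio; Benchmarks: vehicle and agonist controls.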
* = called active by the depositor; . = no result given.

SMILES	OXTR agonist	V1R ag counter	TAAR1 ag	OXTR potentiate	TAAR1 antag
CCCCCCSc1ccc(-c2nc3ccc(Cl)cn3c2NCCCC)cc1OC	-0.3	0.6	1.5	-3.6	14.7
O=C(CSc1nnc2c(n1)[nH]c1ccccc12)N1CCCCC1	-0.1	0.0	-1.0	1.0	9.1
COc1ccc(S(=O)(=O)N2CCCCC2)cc1NC(=O)CN(Cc1ccco1)Cc1ccco1	1.7	7.5	17.0	-12.8	63.9*
C[C@H](NC(=O)c1nc[nH]c1C(=O)NCCCCCNC(=O)OC(C)(C)C)C(=O)OCc1ccccc1	3.3	3.4	13.8	-11.3	76.3*
Nc1ccc2c3c(cccc13)CC2	46.0*	46.3*	17.7	-7.6	32.5
Cn1cccc1C1Nc2ccccc2NC2=C1C(=O)CC(C)(C)C2 (stereo not drawn)	-0.1	0.8	16.0	-2.8	56.2*
CNC(C)C(=O)NC(C(=O)NC(C)C(=O)NNc1ccccc1)C(C)C (stereo not drawn)	.	.	0.1	.	-6.9
Nc1nc2c(ncn2[C@@H]2O[C@H](C(=O)N[C@H](Cc3ccccc3)C(=O)NCc3ccccc3)[C@@H](O)[C@H]2O)c(=O)[nH]1	.	.	0.7	.	-2.8
CC(C)Oc1ccc(CNC(=O)CCC(=O)N2CCSc3ccccc32)cc1	0.7	1.4	2.0	-3.8	-8.8
Cc1ccc(OCCOC(=O)c2cc(S(=O)(=O)N3CCCCC3)ccc2N2CCOCC2)cc1	-1.2	0.4	0.1	-7.9	50.1*
COc1ccc(/C=N/NC(=O)c2cccc(NC(=O)c3ccccc3Cl)c2)cc1OC	0.3	0.4	5.9	-13.6	37.1
CCOC(=O)C1CCCN(Cc2nc3ccc([N+](=O)[O-])cc3c(=O)n2-c2ccc(OC)cc2OC)C1 (stereo not drawn)	-1.0	-1.2	46.3*	5.3	69.2*
Cc1ccc(Sc2ccc(S(=O)(=O)Nc3ccc(C(=O)O)cc3)cc2)cc1C	25.3*	20.9*	20.9	-12.8	56.5*
CC(C)C[C@@H]1COc2cccc(NCCO)c2S(=O)(=O)N1	.	.	2.2	.	-10.7
O=S(=O)(c1ccccc1)N1CCN(Cc2c(O)ccc3ccccc23)CC1	0.9	0.5	6.7	-10.5	51.4*
COc1cccc(NC(=O)Nc2cccs2)c1	1.1	2.9	20.4	-11.3	19.3
COc1ccc2nc(NC(=O)C3CCN(C(=O)c4ccco4)CC3)sc2c1	3.7	5.8	1.9	-11.1	-21.8
O=C(NCCc1ccccn1)C(F)(F)C(F)(F)C(F)(F)C(F)(F)C(F)(F)C(F)(F)C(F)(F)C(F)F	0.0	-0.5	41.3*	0.9	-0.9
CCc1cc2c(N3CCN(c4ccccc4)CC3)ncnc2s1	-0.4	5.6	8.1	-10.5	66.0*
COC(=O)c1cnc(Nc2nc(C(N)Cc3ccc(OC)cc3)cs2)nc1C(F)(F)F (stereo not drawn)	.	.	44.9*	.	15.8
O=C(Nc1ncc(Cc2ccc(SC(F)F)cc2)s1)c1ccc(OC(F)F)cc1	23.2*	24.6*	45.9*	-7.7	-0.9
COc1ccc(CC(N)c2csc(NC(=O)NCCc3ccccc3)n2)cc1 (stereo not drawn)	.	.	38.1*	.	44.3
CN(C)S(=O)(=O)N1CCC(Oc2ccc(C(=O)NC3Cc4ccccc4C3)cc2)CC1	9.8	8.5	14.7	-23.5	58.1*
CCN(CC)c1ccc(-c2c(C#N)c(N)nc(OC)c2C#N)cc1	4.7	4.1	32.6	-10.0	56.5*
CC(=O)N1CCN(c2ccc(NC(=O)c3ccc(Cl)cc3)cc2)CC1	0.4	0.3	2.6	-5.1	15.2
CC(C)(C)N1C(=O)c2ccc(C(=O)O)cc2C1=O	1.4	0.9	1.6	-9.5	-14.4
CCOC(=O)c1ccccc1NC(=O)COC(=O)C1CCN(S(=O)(=O)c2ccccc2C(=O)OC)CC1	0.3	-0.6	10.9	-8.2	48.9*
